# Source: PubChem
# Arbovirus anti = antivirals against arbovirus infection; arbovirus infection cell-based antiviral screen; inhibition, % at 10 µM; actives 0.37% (n = 200,000); in the data active = inhibition above about 30%
# PKD1 kinase inh = PKD1 (human) kinase inhibition. Q15139. actives 0.056% (n = 200,000). inhibition, % (concentration not given with the values). PKD1 kinase fluorescence polarization assay
# CHOP inh = blocks CHOP induction under ER stress. actives 3.8% (n = 220,000). inhibition, % at 10 µM. CHO-K1 CHOP-promoter luciferase, tunicamycin-induced, 15-18 h;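 active = compounds that reduced the stress-induced luciferase reporter signal by more than about 70% of percent inhibition, limit read from the data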
# Wee1 degr inh = blocks degradation of human Wee1 kinase; P30291; HeLa Luc-Wee1K328M stability, luciferase luminescence; 100% = proteasome inhibitor MG132 effect; reporter increase, % at 5 µM; actives 1.2% (n = 220,000);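 active = activation above the mean of all tested compounds plus 3 SD, set per screening run, cut at about 8.8% in these data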;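 note: cells exposed to compound for 20 h before luminescence read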
# Target sequence (P30291 whole entry K328M): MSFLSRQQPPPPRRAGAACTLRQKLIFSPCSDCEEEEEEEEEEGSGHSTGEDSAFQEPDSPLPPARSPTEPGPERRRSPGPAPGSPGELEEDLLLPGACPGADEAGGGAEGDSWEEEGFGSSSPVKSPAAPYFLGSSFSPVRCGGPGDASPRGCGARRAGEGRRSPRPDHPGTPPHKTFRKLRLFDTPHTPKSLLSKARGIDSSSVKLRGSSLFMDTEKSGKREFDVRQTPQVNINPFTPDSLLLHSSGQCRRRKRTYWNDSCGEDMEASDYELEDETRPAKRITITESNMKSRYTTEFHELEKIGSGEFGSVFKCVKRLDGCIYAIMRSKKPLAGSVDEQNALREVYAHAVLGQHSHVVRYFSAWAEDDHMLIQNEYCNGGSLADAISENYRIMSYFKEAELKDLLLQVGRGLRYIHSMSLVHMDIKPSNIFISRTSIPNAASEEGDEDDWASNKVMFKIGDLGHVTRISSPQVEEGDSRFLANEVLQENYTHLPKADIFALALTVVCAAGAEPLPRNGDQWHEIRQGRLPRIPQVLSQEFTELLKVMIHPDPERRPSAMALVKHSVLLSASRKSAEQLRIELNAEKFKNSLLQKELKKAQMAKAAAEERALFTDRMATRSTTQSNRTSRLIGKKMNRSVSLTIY
# Rad51 HR inh = Rad51 (human) homologous recombination inhibition; Q06609; hRad51 DNA strand exchange, fluorescence dequenching; inhibition, % at 10 µM; actives 0.085% (n = 200,000); AID 1385;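 active = inhibition above 40% at the single screening dose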
#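 Test system – preformed human Rad51 ssDNA filaments · Reagent – Donor/quencher-labelled 47-bp dsDNA substrate · Incubation – 37 °C 15-min filament assembly, 30-min compound preincubation, 15-min exchange · Signal – FRET fluorescence dequenching, excitation 485 nm, emission 520 nm · Read-out – percent inhibition from fluorescence, normalised to plate control and blank means · Benchmarks – plate control and blank wells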
# L major viab = inhibitors of Leishmania major promastigote growth | Leishmania major promastigotes, resazurin fluorescence viability | inhibition, % at 10 µM | actives 9% (n = 200,000) | AID 1063;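 note: promastigotes grown with compound for 44 hours at 28 °C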
# Hits are given with their value; n = inactive; x = no result given. Sampled rows, rich in hits. Any-hit rate of the full collection: about 12%. Cut-off read from the data, not from the text of the source, unless noted: active = inhibition above about 50%; inactive = the rest.
SMILES,Arbovirus anti,PKD1 kinase inh,CHOP inh,Wee1 degr inh,Rad51 HR inh,L major viab
COc1ccc(-n2c(-c3ccc(Br)cc3)c[n+]3c2CCCCC3)cc1,n,n,n,n,n,100
Cc1ccc(CN2CCN(Cc3ccc(-n4cccn4)cc3)CC2CCO)cc1 (configuration not stated),n,n,n,n,n,62
COC(=O)Cc1ccc(NC(=S)N2CCN(c3ccc(F)cc3)CC2)cc1,n,n,72,n,n,n
O=C(/C=C/c1c(Cl)cccc1Cl)Nc1ccncc1,n,n,n,n,n,98
COc1ccc(C(=O)CN2CCN(S(=O)(=O)c3cccc([N+](=O)[O-])c3)CC2)cc1,n,n,n,n,n,n
c1ccc2c(c1)[nH]c1c3ccccc3sc21,x,x,n,n,n,x
COC(=O)c1cc(C)[nH]c2c(C)cc3nc4ccccc4c3c12,x,x,n,n,n,x
CCc1cccc2c(C(=O)COC(=O)/C=C/c3ccc(O)c(OC)c3)c[nH]c12,n,n,n,n,n,98.9
O=C(CN1C(=O)C2(OCCO2)c2ccccc21)c1ccc(Cl)cc1,n,n,n,n,n,n
COc1ccc(N2CCc3c(C)nc4c(OC)cccc4c32)cc1,n,n,n,n,n,100
COc1cccc(CNC(=O)c2cc(COc3c(F)cccc3F)on2)c1,n,n,n,9.8,x,n
COc1cc(C(=O)NCCNC(=O)C2CCCNC2=O)cc(OC)c1OC (configuration not stated),x,x,n,n,x,x
Nc1nc(-c2ccco2)c(-c2ccco2)s1,n,n,n,n,n,n
CCOC(=O)c1[nH]ncc1CN1CCCC(C(=O)c2ccc(OC)c(OC)c2)C1 (configuration not stated),n,n,n,n,n,n
CC(NC(=O)/C(=C/c1ccc(OC(F)F)cc1)c1ccccc1)c1ccccc1 (configuration not stated),n,n,n,n,n,78
O=C(NCc1ccccc1F)Nc1ccc([N+](=O)[O-])cc1,n,n,n,n,n,n
CC(C)c1cc(C(=O)NCCc2ccccc2)no1,n,n,n,n,n,n
COc1ccc2cc(C(c3nnnn3C3CCCC3)N3CCc4ccccc4C3)c(=O)[nH]c2c1 (configuration not stated),n,n,n,n,n,82
COc1cc(OC)nc(Oc2cc(/C=N/O)ccc2OC)n1,n,n,n,n,n,n
CCC(=O)Nc1cccc(C(=O)/C=C/c2ccccc2)c1,n,n,n,n,n,100
Cc1ccccc1CN1CCN(S(C)(=O)=O)CC1,n,n,n,n,n,n
C=CCc1ccccc1OCC(=O)O,x,x,n,n,n,x
N#CC1=C(N)Oc2cc(N)ccc2C1c1cccnc1 (configuration not stated),n,n,n,n,x,n
Cc1c(NC(=O)C(C)OC(=O)/C=C/c2ccc3c(c2)OCO3)c(=O)n(-c2ccccc2)n1C (configuration not stated),n,n,n,n,n,n
C/C(=N\NC(=O)C(c1ccccc1)c1ccccc1)c1ccccn1,n,n,n,n,x,99.7
SMILES,Arbovirus anti,PKD1 kinase inh,CHOP inh,Wee1 degr inh,Rad51 HR inh,L major viab
O=C(C1CCCN(S(=O)(=O)c2cccs2)C1)N1CCN(C2CCCCC2)CC1 (configuration not stated),n,n,n,n,n,83
CCOc1ccccc1OCCOc1ccccc1CC,n,n,76,n,x,n
COc1ccc(C(=O)OCC(=O)c2ccc(C3CCCCC3)cc2)cc1,n,n,n,n,n,n
CN1C(=S)N(c2cccnc2)C(=O)/C1=C\c1ccc(C(C)(C)C)cc1,n,n,n,n,n,96
CC(=O)c1ccc2noc(-c3ccc(Cl)cc3)c2c1,n,n,n,n,n,n
CSc1ccc(/C=C/C(=O)Nc2ccccc2)cc1,n,n,84.4,n,n,n
O=C(Nc1ccc(NC(=S)NC(=O)C(c2ccccc2)c2ccccc2)cc1)c1ccccc1,x,n,x,n,n,98
CCc1nccn1S(=O)(=O)c1ccc(OC)c(C)c1C,n,n,n,n,n,n
CCOC(=O)/C(=N/Nc1ccccc1)Sc1nnc(CCc2ccccc2)n1-c1ccccc1,n,n,n,n,n,n
O=C(NCC1CCCO1)c1cc(C(=O)C2CCCCC2)c[nH]1 (configuration not stated),n,n,n,n,n,n
COc1ccc(C(=O)c2ccc(Cl)c([N+](=O)[O-])c2)cc1,n,n,n,n,n,80
COc1ccccc1/C=N\Nc1ccccc1[N+](=O)[O-],x,x,n,n,x,x
Cc1cc(C)n(Cc2ccccc2)c(=O)c1S(=O)(=O)c1ccccc1,n,n,n,n,n,n
COc1cc(-c2cc(C(=O)NN3CCN(C)CC3)c3ccccc3n2)cc(OC)c1OC,n,n,n,n,n,90.9
c1ccc2sc(Sc3ncnc4sccc34)nc2c1,n,n,n,n,n,68.6
c1ccc(C2CCC(N3CCNCC3)CC2)cc1 (configuration not stated),n,n,n,n,n,91.4
COc1ccc(C(C(=O)NC2CCCC2)N(CCN(C)C)C(=O)c2snc(C(N)=O)c2N)cc1 (configuration not stated),n,n,n,n,n,n
Cc1cnc(C(=O)Nc2ccccc2-c2ccc(C)o2)cn1,n,n,n,n,n,n
CN(CC(=O)Nc1ccc(Cl)c(Cl)c1)C(=O)C12CC3CC(CC(C3)C1)C2,n,n,n,n,n,92
CCc1nnc(NC(=O)c2ccc(Cl)c(S(=O)(=O)N3CCc4ccccc4C3)c2)s1,n,n,n,n,n,52
COCCCNC(=S)N1CCN(C(=O)C(=O)Nc2ccc(C(=O)OC)cc2)CC1,n,n,n,n,n,n
CCn1c(SCC(=O)NC2CCCc3ccccc32)nnc1-c1cccs1 (configuration not stated),n,n,n,n,n,56
CCOC(=O)C1CCCN(CCC(=O)Nc2cc(C)ccc2C)C1 (configuration not stated),n,n,n,n,n,n
CCCS(=O)(=O)N1CCN(C2Cc3ccccc3C2)CC1,x,x,n,n,x,x
Cc1ccc(SC(C)c2nc(-c3ccccc3)no2)cc1 (configuration not stated),n,n,72,n,n,n
CCOC(=O)C1(Cc2ccccc2C)CCCN(C(=O)c2cc(CC)nn2C)C1 (configuration not stated),n,n,n,n,n,n
